For 20 compounds, inhibition results are on record in PubChem BioAssay AID493160 (Sanford-Burnham Center for Chemical Genomics, 2011).

Out of some 340,000 compounds screened, about 540 (0.16%) were called active. The sample holds actives, similar compounds and a random draw of the others, so the mix is not that of the screen. A number with no mark means an inactive call.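 The calls were made as follows: active = inhibition above about 35% when tested at 20 µM (limit read from the data); inactive = the rest.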

Chain of Hexokinase HKDC1 (Homo sapiens) (Q2TB90 whole entry, looked up): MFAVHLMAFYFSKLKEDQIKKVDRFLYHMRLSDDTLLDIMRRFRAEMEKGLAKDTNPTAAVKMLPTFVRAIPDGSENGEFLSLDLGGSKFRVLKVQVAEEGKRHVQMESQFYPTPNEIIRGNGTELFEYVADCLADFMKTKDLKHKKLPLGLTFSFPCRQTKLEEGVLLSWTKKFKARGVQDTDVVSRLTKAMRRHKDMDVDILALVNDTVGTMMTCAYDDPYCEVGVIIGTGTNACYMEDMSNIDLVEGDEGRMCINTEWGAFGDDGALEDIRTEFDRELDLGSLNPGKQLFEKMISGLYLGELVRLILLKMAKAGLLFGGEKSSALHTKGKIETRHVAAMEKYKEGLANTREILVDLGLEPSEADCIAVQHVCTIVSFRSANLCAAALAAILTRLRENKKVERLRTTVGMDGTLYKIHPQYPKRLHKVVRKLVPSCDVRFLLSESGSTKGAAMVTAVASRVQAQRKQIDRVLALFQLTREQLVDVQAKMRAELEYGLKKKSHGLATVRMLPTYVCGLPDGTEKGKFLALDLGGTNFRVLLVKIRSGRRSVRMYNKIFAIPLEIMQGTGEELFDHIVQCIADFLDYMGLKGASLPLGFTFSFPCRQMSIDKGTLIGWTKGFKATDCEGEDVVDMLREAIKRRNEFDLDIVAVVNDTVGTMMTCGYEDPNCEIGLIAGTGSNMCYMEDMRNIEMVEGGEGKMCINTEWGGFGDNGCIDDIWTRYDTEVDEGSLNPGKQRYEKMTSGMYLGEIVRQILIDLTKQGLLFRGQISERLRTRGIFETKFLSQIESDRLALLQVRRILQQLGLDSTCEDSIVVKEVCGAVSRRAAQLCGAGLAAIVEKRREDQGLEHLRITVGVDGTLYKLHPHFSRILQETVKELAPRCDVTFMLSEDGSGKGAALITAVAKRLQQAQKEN

This experiment concerns the target Hexokinase HKDC1 (Homo sapiens) (UniProt Q2TB90). As to the kind of experiment: HKDC1 hexokinase inhibitors, primary screen, biochemical, fluorescence, uHTS (AID 493160).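 Also: plate controls were DMSO wells with enzyme for no effect and DMSO wells lacking enzyme for full effect.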 The conditions noted are these: recombinant HKDC1, G6PDH/diaphorase resazurin coupled fluorescence; at 20 µM; hits give high values. The method in brief:
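Assay system – recombinant HKDC1 (HK5) hexokinase enzyme, produced in-house · Input – HKDC1 at 5 µg/mL · Reagent – glucose plus 1 mM ATP as hexokinase substrates · Timing – 90 min reaction incubation at room temperature, dark · Measured by – G6PDH/diaphorase-coupled fluorescence, 1 mM NADP, 100 µM resazurin, 525/613 nm · Benchmarks – DMSO-enzyme wells negative, buffer-substituted wells positive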
(The colour change of resazurin is a common sign of viable cells or microbes.)
Usually inhibition stands for the relative decrease from the control value, in per cent. For the compound `CCCCn1nnnc1NCc1cc(OC)c(OC)c(OC)c1`, the inhibition was 10.4%. Next, `CC1CN(C2CCN(C(=O)COc3ccccc3)CC2)CC(C)O1` (stereo not given): 1.62%; `Cc1cc(C(=O)COC(=O)CNC(=O)c2ccc(F)cc2)c(C)n1Cc1ccco1`: -4.86%. As for `O=C(COC(=O)c1ccccc1NC(=O)c1ccco1)Nc1ccc2c(c1)OC(F)(F)O2`, the figure is -9.13%; as for `Cc1cccc(-n2c(SCC(=O)Nc3cccc(S(=O)(=O)NC4=NCCCCC4)c3)nc3ccccc3c2=O)c1C`, 1.69%.

`COc1cc2c3c(c1)/C(=C1/SC(=S)NC1=O)C(=O)N3C(C)(C)C=C2C`: the inhibition is -4.38%.

As to `CCCC(=O)N1CCC(CCC(=O)NC2CC2)CC1`, the inhibition is -4.77%. On to `O=C(COc1ccccc1)Nc1cc2c3c(c1)CC(=O)N3CCC2`, for which the inhibition was -4.21%. Next, `CCn1cc(C(=O)OCC(=O)Nc2cccc(C)c2)c(=O)c2ccc(C)nc21`: -3.21%; `Cc1cc(Cl)c2oc(C(=O)N3CCC(O)(c4ccccc4)CC3)c(C)c2c1`: -1.23%. Take `CCOC(=O)/C(=C\c1ccc([N+](=O)[O-])cc1)C(=O)c1cc(C(C)=O)c(Nc2ccccc2)s1`: the inhibition was 33.5%. For the compound `O=C(/C=C(O)/C=C/c1ccc(O)cc1)/C=C/c1ccc(O)cc1`, the inhibition was 5.34%. `O=C(c1cccnc1)N(Cc1ccccc1)C(=O)c1cccnc1`: the inhibition was -5.95%. Regarding `CCN(CC)C(=O)CSc1nc2ccccc2n1CC(=O)N1CCN(c2ccccc2OC)CC1`, the inhibition was -2.34%.

`O=C(C[C@H]1C/C=C\C[C@@H](NC(=O)OCC2c3ccccc3-c3ccccc32)C(=O)O[C@@H](c2ccccc2)CNC1=O)N[C@H](CO)Cc1ccccc1`: the inhibition was -0.6%. As to `CC(NC(=O)c1ccccc1)C(=O)Nc1ccccc1` (stereo not given), the inhibition is -6.92%. As to `COC(=O)c1cc(OC)ccc1-c1ccc(OC)cc1`, the inhibition was 6.2%. As for `O=C(CSc1cccc[n+]1[O-])c1ccc(-c2ccccc2)cc1`, the figure is -4.64%; as for `O=S(=O)(Nc1ccc(O)c2ccccc12)c1ccc(OC(F)(F)F)cc1`, 52% (active); as for `CN1CCN(c2ccccc2NC(=O)COc2ccc(C3CCCCC3)cc2)CC1`, -0.75%.
